Reference: paper PMC5483893 (Journal of Medicinal Chemistry, 2017)

What was measured:
[1] = system: acetylated α-tubulin (AcTub) in QBI-293 cells; test: Acetyl-tubulin assay; assay type: cell-based; settings: for shape of concentration–response in the AcTub assay: comparison of 1 and 10 μM
How it was run: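 QBI-293 cells kept at 37 °C, 5% CO₂, trypsinised and plated at 6 × 10⁵ cells/well, then exposed overnight-later to vehicle (DMSO) or test compound for 4 h. Lysis in RIPA with protease inhibitors, 1 mM PMSF and 1 μM TSA; 100000g spin, 30 min, 4 °C. BCA protein, then AcTub ELISA. Fold-change versus vehicle, at least triplicate, two-tailed unpaired t test.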

[2] = system: total α-tubulin in QBI-293 cells; test: Total α-tubulin ELISA; assay type: cell-based; settings: at doses typically required to induce an elevation in AcTub
How it was run: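 QBI-293 cells were plated at 6 × 10⁵ cells/well, grown overnight at 37 °C and 5% CO₂, then given fresh medium with vehicle (DMSO) or 1 and 10 μM test compound for 4 h. Lysis was in RIPA with protease inhibitors, 1 mM PMSF and 1 μM TSA, followed by 100000g for 30 min at 4 °C. Supernatant was BCA-normalized and α-tubulin measured by ELISA as fold-change versus vehicle. Samples were run at least in triplicate; significance was by two-tailed unpaired t test.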

[3] = system: COX-derived PGD2 and PGE2 in RBL-1 cells; assay type: cell-based, rat

Q: Which results are given for `COc1cc(F)c(-c2c(Cl)nc(C)n2-c2ccc(Cl)cc2)c(F)c1` [Compound 2, 4-Chloro-1-(4-chlorophenyl)-5-(2,6-difluoro-4-methoxyphenyl)-2-methyl-1H-imidazole]?
A: shape of concentration–response in the AcTub assay [1]: bell-shaped concentration–response relationship; effect on total α-tubulin levels [2]: cause a significant reduction in total α-tubulin levels

Q: Which “inhibition of the combined PGD2/PGE2 synthesis” value ([3]; RBL-1 cell assay, tested at 10 μM) does the source give for `COc1ccc(-c2cncn2-c2ccc(Cl)cc2)cc1` [Compound 51, 1-(4-Chlorophenyl)-5-(4-methoxyphenyl)-1H-imidazole] here?
A: Its value is “near complete inhibition”.

Q: What about the “MT activity (AcTub increase), inactive compounds” value ([1]; QBI-293 cells, 1 and 10 μM) of the same compound?
A: Its value is “essentially devoid of MT activity”.

Q: Which “shape of concentration–response in the AcTub assay” value [1] does the source give for `COc1cc(F)c(-c2c(Cl)nc(Cl)n2-c2ccc(Cl)cc2)c(F)c1` [Compound 58, 2,4-Dichloro-1-(4-chlorophenyl)-5-(2,6-difluoro-4-methoxyphenyl)-1H-imidazole] here?
A: Its value is “bell-shaped concentration–response relationship”.

Q: And the “effect on total α-tubulin levels” value [2]?
A: Its value is “cause a significant reduction in total α-tubulin levels”.

Q: With `Cc1ccc(F)c(-c2cnc(Cl)n2-c2ccc(Cl)cc2)c1F` [Compound 63, 2-Chloro-1-(4-chlorophenyl)-5-(2,6-difluoro-3-methylphenyl)-1H-imidazole] as the compound, how does the “effect on total α-tubulin levels” value [2] read?
A: The value was “cause a significant reduction in total α-tubulin levels”.

Q: `Cc1nc(Cl)c(-c2c(F)ccc(Cl)c2F)n1-c1ccc(Cl)cc1` [Compound 65, 4-Chloro-5-(3-chloro-2,6-difluorophenyl)-1-(4-chlorophenyl)-2-methyl-1H-imidazole] was tested. Which “effect on total α-tubulin levels” value [2] did it give?
A: Its value is “cause a significant reduction in total α-tubulin levels”.

Q: How did the “effect on total α-tubulin levels” value [2] turn out when `Fc1ccc(Cl)c(F)c1-c1cnc(Cl)n1-c1ccc(Cl)cc1` [Compound 66, 2-Chloro-5-(3-chloro-2,6-difluorophenyl)-1-(4-chlorophenyl)-1H-imidazole] was run?
A: The value was “cause a significant reduction in total α-tubulin levels”.

Q: What does the source list for `Cc1nc(Cl)c(-c2c(F)ccc(F)c2F)n1-c1ccc(Cl)c(F)c1` [Compound 71, 4-Chloro-1-(4-chloro-3-fluorophenyl)-2-methyl-5-(2,3,6-trifluorophenyl)-1H-imidazole]?
A: shape of concentration–response in the AcTub assay [1]: bell-shaped concentration–response relationship; effect on total α-tubulin levels [2]: cause a significant reduction in total α-tubulin levels

Q: For `Fc1cc(F)c(-c2c(Cl)ncn2-c2ccc(Cl)nc2)c(F)c1` [Compound 73, 2-Chloro-5-(4-chloro-5-(2,4,6-trifluorophenyl)-1H-imidazol-1-yl)pyridine], which “effect on total α-tubulin levels” value [2] is on record?
A: Its value is “cause a significant reduction in total α-tubulin levels”.

Q: For `Cc1nc(Cl)c(-c2c(F)cccc2F)n1-c1ccc(Cl)cc1` [Compound 85, 4-Chloro-1-(4-chlorophenyl)-5-(2,6-difluorophenyl)-2-methyl-1H-imidazole], which “effect on total α-tubulin levels” value [2] is on record?
A: Its value is “cause a significant reduction in total α-tubulin levels”.

Q: For `Fc1cccc(F)c1-c1c(Cl)nc(Cl)n1-c1ccccc1Cl` [Compound 104, 2,4-Dichloro-1-(2-chlorophenyl)-5-(2,6-difluorophenyl)-1H-imidazole], which “inhibition in the PGD2/PGE2 assay” value ([3]; RBL-1 cells) is on record?
A: The value was over 50%.

Q: And the “elevation in AcTub without decrease of α-tubulin” value ([1]; 1 or 10 μM)?
A: Its value is “produce an elevation in AcTub at 1 or 10 μM without decreasing α-tubulin level”.
